A short description of data set [1]: Volume of distribution at steady state in dog. The data set is classed as ADME, organism-based, Canis lupus familiaris. The conditions noted are these: in vivo, read-out: Vdss.
Data set [2] is described as follows: Half life in rat. The data set is classed as ADME, organism-based. The conditions noted are these: in vivo.
Data set [3] is described as follows: Oral bioavailability in dog. The format is ADME, organism-based, Canis lupus familiaris. To be noted: in vivo.
For data set [4], the target named is T1, Protein smoothened (Homo sapiens, UniProt Q99835). Kind of data set: Displacement of BODIPY-cyclopamine from human Smo expressed in HEK293 cells in presence of 2% fetal calf serum. The format is cell-based. The essentials:
(§1)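 Competition binding: displacement of fluorescently labeled bodipy-cyclopamine from recombinant human Smo expressed in HEK-293 cells. Run in 2% fetal calf serum and, separately, in 20% normal human serum. IC50 values are means of at least five experiments.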

Data set [5] in a line: Volume of distribution at steady state in rat. The format is ADME, organism-based. To be noted: in vivo, read-out: Vdss.
The next data set is filed under the species Canis familiaris. Kind of data set: Clearance in dog. The data set is classed as ADME, organism-based, Canis lupus familiaris. To be noted: in vivo.
Data set [6] is described as follows: Oral bioavailability in rat. To be noted: in vivo. The data set is classed as ADME, organism-based.
Another data set is filed under the species Rattus norvegicus. Nature of the data set: Clearance in rat. The conditions noted are these: in vivo. The format is ADME, organism-based.
A short description of data set [7]: Antiproliferative activity against irradiated Ptch +/- mouse medulloblastoma cells. To be noted: Medulloblastoma cell, light or radiation study. The format is functional. The essentials:
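Proliferation of irradiated Ptch +/- mouse medulloblastoma cells, which depend on the Hh pathway; readout reported as CC50.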

Data set [8] can be described thus: Half life in dog. To be noted: in vivo. The format is ADME, organism-based, Canis lupus familiaris.
Data set [9] deals with T1, Protein smoothened. Nature of the data set: Displacement of BODIPY-cyclopamine from human Smo expressed in HEK293 cells in presence of 20% normal human serum. The data set is classed as cell-based. A digest of the protocol:
as §1

In the next data set the target is CYP3A4 (Homo sapiens, UniProt P08684). Nature of the data set: Inhibition of CYP3A4 at 10 uM. The data set is classed as ADME.
Chain of CYP3A4 (P08684 whole entry): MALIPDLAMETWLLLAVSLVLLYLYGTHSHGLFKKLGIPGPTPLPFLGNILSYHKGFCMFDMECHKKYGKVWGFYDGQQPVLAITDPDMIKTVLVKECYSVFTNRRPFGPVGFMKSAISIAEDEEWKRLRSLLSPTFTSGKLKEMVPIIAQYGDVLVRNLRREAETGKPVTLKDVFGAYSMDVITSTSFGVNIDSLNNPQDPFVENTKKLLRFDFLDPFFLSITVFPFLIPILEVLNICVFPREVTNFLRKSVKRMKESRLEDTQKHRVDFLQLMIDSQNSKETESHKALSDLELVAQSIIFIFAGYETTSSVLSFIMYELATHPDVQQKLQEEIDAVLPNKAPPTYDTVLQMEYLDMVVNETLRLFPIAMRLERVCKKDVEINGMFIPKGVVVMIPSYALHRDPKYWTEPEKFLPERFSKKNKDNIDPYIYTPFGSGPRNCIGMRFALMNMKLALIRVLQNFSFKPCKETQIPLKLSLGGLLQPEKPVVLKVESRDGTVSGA
A short description of data set [10]: Plasma protein binding in human assessed as unbound fraction. The format is ADME, cell-free.
A further data set addresses CYP2C9 (Homo sapiens, UniProt P11712). Kind of data set: Inhibition of CYP2C9 at 10 uM. The format is ADME.

T1 sequence (Q99835 whole entry): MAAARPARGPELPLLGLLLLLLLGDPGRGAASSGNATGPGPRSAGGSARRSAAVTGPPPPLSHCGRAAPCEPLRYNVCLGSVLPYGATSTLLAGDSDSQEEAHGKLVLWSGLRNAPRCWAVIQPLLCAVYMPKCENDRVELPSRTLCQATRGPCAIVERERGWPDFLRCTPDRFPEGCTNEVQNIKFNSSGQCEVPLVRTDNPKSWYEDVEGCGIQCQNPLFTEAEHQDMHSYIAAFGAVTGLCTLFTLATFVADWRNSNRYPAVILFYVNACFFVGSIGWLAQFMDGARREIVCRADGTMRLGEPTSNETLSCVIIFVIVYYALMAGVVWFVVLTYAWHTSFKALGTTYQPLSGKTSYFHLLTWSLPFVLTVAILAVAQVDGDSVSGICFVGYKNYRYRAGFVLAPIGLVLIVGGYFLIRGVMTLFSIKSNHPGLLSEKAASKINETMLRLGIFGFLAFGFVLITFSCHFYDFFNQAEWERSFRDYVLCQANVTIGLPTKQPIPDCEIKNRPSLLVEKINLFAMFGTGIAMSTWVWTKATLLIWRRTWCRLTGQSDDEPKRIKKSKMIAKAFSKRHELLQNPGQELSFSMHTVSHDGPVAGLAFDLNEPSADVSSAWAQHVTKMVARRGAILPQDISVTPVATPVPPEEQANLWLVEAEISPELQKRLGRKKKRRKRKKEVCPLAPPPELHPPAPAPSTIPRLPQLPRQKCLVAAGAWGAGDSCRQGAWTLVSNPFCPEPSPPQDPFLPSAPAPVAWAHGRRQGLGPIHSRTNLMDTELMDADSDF
Chain of CYP2C9 (P11712 whole entry): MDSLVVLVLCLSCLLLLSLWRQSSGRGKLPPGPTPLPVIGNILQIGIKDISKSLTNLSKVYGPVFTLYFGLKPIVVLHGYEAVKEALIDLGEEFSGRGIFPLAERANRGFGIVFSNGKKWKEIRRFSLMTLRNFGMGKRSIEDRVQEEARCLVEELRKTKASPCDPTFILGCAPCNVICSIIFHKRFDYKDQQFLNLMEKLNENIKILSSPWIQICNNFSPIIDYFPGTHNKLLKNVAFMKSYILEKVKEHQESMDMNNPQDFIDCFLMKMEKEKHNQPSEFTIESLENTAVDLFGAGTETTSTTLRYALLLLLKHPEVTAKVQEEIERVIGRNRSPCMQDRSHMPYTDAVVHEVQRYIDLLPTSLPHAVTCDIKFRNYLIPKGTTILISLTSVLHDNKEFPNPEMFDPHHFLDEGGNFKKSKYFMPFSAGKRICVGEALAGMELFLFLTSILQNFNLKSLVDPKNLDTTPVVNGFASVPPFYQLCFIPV

In the case of `O=C(Nc1cccc(Cl)c1Cl)N1CCN2C(=O)N([C@H]3C[C@@H]3c3ccccc3)C(=O)[C@@H]2C1`, the Vd in data set [1] is 2.5 L/kg; in data set [5], 8 L/kg. The half-life in [2] is 2.2 h; in data set [8], 10 h. Moreover, the bioavailability in [3] came to 97%; in data set [6], 30%. In addition, the IC50 was found to be 0.23 µM at Protein smoothened [4] and 0.69 µM on Protein smoothened [9]. Moreover, the clearance was 4 mL/min/kg in the data set filed under Canis familiaris and 46 mL/min/kg in the data set listed under Rattus norvegicus. Also, the 50% cytotoxic concentration (CC50) in data set [7] turned out to be 0.012 µM.

`CN(C)C(=O)c1cc(Cl)c(NC(=O)N2CCN3C(=O)N([C@H]4C[C@@H]4c4ccccc4)C(=O)[C@@H]3C2)c(Cl)c1`: the half-life in data set [2] is 0.6 h. In addition, the IC50 on Protein smoothened [4] was found to be 0.077 µM; at Protein smoothened [9], 0.12 µM. The Vd in data set [5] amounted to 2.1 L/kg. Also, in the data set listed under Rattus norvegicus, the clearance was 41 mL/min/kg.

Turning to `N#Cc1cc(Cl)c(NC(=O)N2CCN3C(=O)N([C@H]4C[C@@H]4c4ccccc4)C(=O)[C@@H]3C2)c(Cl)c1`, in data set [2], the half-life was 5.4 h. For the same compound, the half-inhibitory concentration (IC50) came out at 0.1 µM at Protein smoothened [4] and 0.45 µM at Protein smoothened [9]. In data set [5], the Vd stood at 0.5 L/kg. This compound also registered a bioavailability in [6] of 56%. This compound also returned a clearance in the data set filed under Rattus norvegicus of 2 mL/min/kg.

Turning to `CS(=O)(=O)c1cc(Cl)c(NC(=O)N2CCN3C(=O)N([C@H]4C[C@@H]4c4ccccc4)C(=O)[C@@H]3C2)c(Cl)c1`, the Vd in [1] worked out at 0.3 L/kg; in [5], 0.6 L/kg. Besides, the half-life was 3.2 h in data set [2] and 1 h in [8]. Also, the figures for the IC50 on Protein smoothened [4] and at Protein smoothened [9] were 0.042 µM and 0.068 µM, respectively. Moreover, the clearance amounted to 1.7 mL/min/kg in the data set listed under Canis familiaris and 5 mL/min/kg in the data set listed under Rattus norvegicus. The compound also yielded a bioavailability in data set [6] of 74%.

Turning to `O=C(Nc1ccccc1-c1ccccc1)N1CCN2C(=O)N(C3CC3c3ccccc3)C(=O)C2C1` (stereo in doubt; 3), the IC50 at Protein smoothened [4] is 0.048 µM.

With `C[C@@]12CN(C(=O)Nc3ccccc3-c3ccccc3)CCN1C(=O)N([C@H]1C[C@@H]1c1ccccc1)C2=O`, the half-inhibitory concentration (IC50) on Protein smoothened [4] amounted to 0.019 µM; at Protein smoothened [9], 0.06 µM.

In the case of `O=C(Nc1c(Cl)cc(F)cc1Cl)N1CCN2C(=O)N([C@H]3C[C@@H]3c3ccccc3)C(=O)[C@@H]2C1`, the half-maximal inhibitory concentration (IC50) on Protein smoothened [4] came out at 0.18 µM; on Protein smoothened [9], 0.52 µM.

In data set [2], `O=C(Nc1ccccc1-c1ccccc1)N1CCN2C(=O)N([C@H]3C[C@@H]3c3ccccc3)C(=O)[C@@H]2C1` had a half-life of 2.7 h. The inhibition at 10 µM at CYP3A4 and on CYP2C9 was 50% each time. The fraction unbound in [10] amounted to 0.044. The IC50 came out at 0.021 µM on Protein smoothened [4] and 0.07 µM on Protein smoothened [9]. Besides, the Vd in [5] came to 8 L/kg. The clearance in the data set filed under Rattus norvegicus was 56 mL/min/kg. The compound further had a CC50 in data set [7] of 0.002 µM.

Take `C[C@]12CN(C(=O)Nc3ccccc3-c3ccccc3)CCN1C(=O)N([C@H]1C[C@@H]1c1ccccc1)C2=O`: the IC50 stood at 1.2 µM at Protein smoothened [4] and 1.6 µM on Protein smoothened [9].

Consider `O=C(Nc1ccccc1-c1ccccc1)N1CCN2C(=O)N(C3CC3c3ccccc3)C(=O)C2C1` (stereo in doubt; 5), for which, on Protein smoothened [4], the IC50 is 0.095 µM.

The values are drawn from ChEMBL document CHEMBL1811786, “Identification of MK-5710 ((8aS)-8a-methyl-1,3-dioxo-2-[(1S,2R)-2-phenylcyclo- propyl]-N-(1-phenyl-1H-pyrazol-5-yl)hexahydro-imidazo[1,5-a]pyrazine-7(1H)-carboxamide), a potent smoothened antagonist for use in Hedgehog pathway dependent malignancies, part 2” (Bioorg Med Chem Lett, 2011).
